# This is a sample that favours compounds with a hit; in the whole collection about 2.2% have one here.
# HKDC1 inhibitor = inhibitors of human hexokinase HKDC1 | Q2TB90 | recombinant HKDC1, G6PDH/diaphorase resazurin coupled fluorescence | inhibition, % at 20 µM | 340,000 compounds, 0.16% hits;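 active = inhibition above about 35% when tested at 20 µM, limit read from the data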;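 note: plate controls were DMSO wells with enzyme for no effect and DMSO wells lacking enzyme for full effect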
# Target sequence (Q2TB90 whole entry, looked up): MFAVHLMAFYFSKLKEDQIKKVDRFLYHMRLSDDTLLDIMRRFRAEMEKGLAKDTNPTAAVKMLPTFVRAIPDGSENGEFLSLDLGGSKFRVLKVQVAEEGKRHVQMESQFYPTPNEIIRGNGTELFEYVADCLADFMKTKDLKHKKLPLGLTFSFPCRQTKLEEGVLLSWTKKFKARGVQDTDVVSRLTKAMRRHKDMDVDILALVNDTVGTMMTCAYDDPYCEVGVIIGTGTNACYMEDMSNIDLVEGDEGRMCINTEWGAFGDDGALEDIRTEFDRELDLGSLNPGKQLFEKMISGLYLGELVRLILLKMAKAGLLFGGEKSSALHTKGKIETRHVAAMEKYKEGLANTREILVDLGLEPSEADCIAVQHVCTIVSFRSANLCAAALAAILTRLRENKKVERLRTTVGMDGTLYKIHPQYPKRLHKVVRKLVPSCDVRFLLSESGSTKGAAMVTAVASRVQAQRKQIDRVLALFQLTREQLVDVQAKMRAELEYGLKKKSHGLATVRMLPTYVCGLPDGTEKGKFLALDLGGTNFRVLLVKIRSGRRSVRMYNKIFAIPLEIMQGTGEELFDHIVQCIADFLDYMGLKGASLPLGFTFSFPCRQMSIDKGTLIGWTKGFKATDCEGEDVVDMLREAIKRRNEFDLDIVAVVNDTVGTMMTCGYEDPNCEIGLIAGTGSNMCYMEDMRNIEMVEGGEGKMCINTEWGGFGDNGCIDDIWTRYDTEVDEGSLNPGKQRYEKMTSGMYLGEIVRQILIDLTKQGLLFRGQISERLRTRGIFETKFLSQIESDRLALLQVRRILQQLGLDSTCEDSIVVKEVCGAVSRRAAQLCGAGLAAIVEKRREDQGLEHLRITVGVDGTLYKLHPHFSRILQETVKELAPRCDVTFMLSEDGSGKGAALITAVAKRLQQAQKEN
#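 Material: recombinant HKDC1 hexokinase; Amount: HKDC1 at 5 µg/mL; Medium: Tris pH 8.0 buffer with MgCl2, Tween-20, BSA, BME; Schedule: 90 min reaction incubation at room temperature, dark; Technique: coupled resazurin fluorescence, excitation 525 nm, emission 613 nm.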
# PfG6PD inh = PfG6PD (Plasmodium falciparum) enzyme inhibition; AID 504690; inhibition, % at 20 µM; PfGluPho enzyme, NADPH resazurin-diaphorase fluorescence; 350,000 compounds, 0.78% hits;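 active = inhibition reaching at least a set limit at 20 µM in the primary screen, cut at about 59% in these data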;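 note: 0% = DMSO wells with substrate and 100% = DMSO wells lacking glucose-6-phosphate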
# Neddylation inh = blocks human cullin neddylation | 360,000 compounds, 0.58% hits | TR-FRET cullin neddylation, biochemical | AID 651699 | P61081+Q13564 | inhibition, % at 25 µM; in the data active = inhibition above about 36%
# PfM18AAP inh = PfM18AAP enzyme inhibition. recombinant PfM18AAP, H-Glu-NHMec fluorogenic cleavage. inhibition, % at 7.35 µM. 290,000 compounds, 1.2% hits;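 active = inhibition above the campaign mean inhibition over all tested compounds plus 3 SD, cut at about 28% in these data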;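 note: 0% = plate median of test compound wells and 100% = 2 mM ZnCl2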
# * = called active by the depositor; / = not tested or not shown.
SMILES,HKDC1 inhibitor,PfG6PD inh,Neddylation inh,PfM18AAP inh
O=C1CSC(=S)N1c1ccc(F)c(Cl)c1,1.7,-12.6,3.9,28.3*
O=C(NCc1ccco1)C1CC(=O)N(c2ccc(Cl)cc2)C1 (stereo unspecified),1.0,1.8,0.0,-7.7
CCCCN(C(=O)CCNC(=O)NC12CC3CC(CC(C3)C1)C2)c1c(N)n(CCC)c(=O)[nH]c1=O,1.7,-0.4,0.1,/
C/C(=N\NC(=O)c1cc(-c2cccc(OC(C)C)c2)nc2ccccc12)c1cccnc1,3.9,14.3,-6.5,2.3
O=C(O)c1cccc(Nc2ncnc3c2cnn3-c2ccccc2)c1,1.0,-12.8,17.1,-1.8
S=c1nccc(-c2cccs2)[nH]1,1.7,43.5,-21.1,29.0*
COc1ccc2oc(C(=O)NCC(c3ccco3)N(C)C)c(C)c2c1 (stereo unspecified),1.6,1.1,49.7*,/
O=C(Nn1cnnc1)c1ccccc1F,-4.4,-4.8,0.8,24.7
CCNC(=S)NNC(=S)NCc1ccccc1,-10.0,4.2,1.0,32.3*
Cc1[nH]nc2c1C(c1c[nH]c3ccccc13)C(C#N)=C(N)O2 (stereo unspecified),-0.1,3.9,-4.9,2.9
CC1=[N+](C)c2ccc3ccccc3c2C1(C)C,11.4,43.7,44.1*,-5.8
COc1ccc(O)c(C(=O)c2cnn(C(=O)c3cc(C)oc3C)c2)c1,3.8,-27.5,28.5,-2.0
COC(=O)C1CCCCN1C(=O)c1cc(COc2cccc3cnccc23)on1 (stereo unspecified),/,/,47.0*,3.2
CCCN1C(=O)/C(=C/c2c(N3CCNC(=O)C3CC(=O)OCC)nc3c(C)cccn3c2=O)SC1=S (stereo unspecified),12.2,59.9*,-138.2,3.6
COc1cc(CNC[C@H]2O[C@@H](n3cc(C)c(=O)[nH]c3=O)C[C@@H]2O)ccc1OCc1cccc(Cl)c1,/,-5.4,-2.7,/
COc1cccc(/C=N/NC(=S)Nc2cccc(C(=O)O)c2)c1O,0.3,-59.2,15.4,38.2*
Cc1nnc(N/N=C/c2c[nH]c3ccccc23)[nH]c1=O,-7.0,6.2,-8.1,29.4*
CC(=O)c1c(C(C)=O)c(C)n(-c2ccc(O)cc2)c1C,-3.2,-15.0,-1.2,-14.7
COc1ccc(/C=N/NC(=S)Nc2cccc(C(=O)O)c2)cc1,-7.2,2.5,-7.6,30.5*
COc1ccc(/C=N/NC(=S)Nc2ccccc2)cc1,-10.9,-5.1,-8.4,30.9*
CCC1CCC(N2CCN(c3cccc(OC)c3)CC2)CC1 (stereo unspecified),4.0,-4.0,10.8,0.6
O=c1[nH]c2ccc(S(=O)(=O)N3CCN(C4CCCCC4)CC3)cc2[nH]c1=O,5.4,-24.0,39.5*,-5.4
CCc1nc2ccc(C(=O)NCCc3ccc(OC)c(OC)c3)cc2nc1CC,-2.6,3.4,-20.4,0.1
Cc1cc(C)cc(NC(=O)CCN2CCOCC2)c1,-5.4,-7.2,1.5,0.0
O=C(NC(=S)N1CCN(c2ccc(O)cc2)CC1)c1cccs1,-0.7,24.0,8.6,30.9*
SMILES,HKDC1 inhibitor,PfG6PD inh,Neddylation inh,PfM18AAP inh
NNc1nc2c(F)cccc2s1,11.0,12.0,6.8,30.4*
Cc1ccc(S(=O)(=O)N/N=C/c2ccc(C#N)cc2)cc1,0.1,-0.4,4.4,8.5
COc1ccc(C(=O)n2cc(C(=O)c3cc(C)ccc3O)cn2)cc1OC,1.2,-2.6,43.9*,14.2
C#CCOCCOCCOCCNc1nc(N2CCN(C(=O)[C@H](CCC(=O)O)n3cc(C(N)[C@H](C)CC)nn3)CC2)nc(N2CCN(C(=O)[C@H](Cc3cc4ccccc4[nH]3)n3cc(C(N)[C@H](C)CC)nn3)CC2)n1 (stereo partly specified),/,/,/,3.2
Nc1ncnc2c1ncn2[C@@H]1O[C@H](CNCc2cccc(C#Cc3ccccc3)c2)[C@@H](O)[C@H]1O,-4.3,18.5,51.7*,/
COc1cc(O)c(C=NN2C(=O)CSC2=S)c(OC)c1,/,28.8,19.1,/
CCOc1ccc(C(=O)Nn2cnnc2)cc1,-7.0,11.2,3.2,21.7
CSc1nc(NNC=O)cc(Oc2ccc(NC(C)=O)cc2)n1,1.9,9.2,-4.9,16.4
O=C(NNc1cccc(Cl)n1)c1ccc(Cl)cc1Cl,-3.4,14.2,4.3,22.6
O=C(NCc1ccncc1)C(=O)NCC1OCCN1S(=O)(=O)c1cc(F)ccc1F (stereo unspecified),0.0,-9.0,4.2,-6.1
COc1cccc(/C=N/Nc2cc(Cl)nc(C)n2)c1O,-0.1,-0.6,7.6,29.1*
O=C1NC2(c3ccccc3)NC(=O)NC2(c2ccccc2)N1 (stereo unspecified),-2.7,9.2,-17.5,/
O=C(NNc1nc2c(F)cccc2s1)c1cc(=O)c2ccccc2o1,-17.6,2.6,-16.0,30.4*
CCOc1ccc(NC(=O)CN(C)C(=O)CCN2C(=O)C3CC=CCC3C2=O)cc1OCC (stereo unspecified),-4.3,-6.3,-22.2,/
CC1(C)N([O-])c2cc([N+](=O)[O-])ccc2[N+]1=O,20.2,69.9*,/,9.8
CCNC(=O)C1CCCN(C(=O)c2ccc(-c3ccccc3)cc2)CC1 (stereo unspecified),/,/,-13.4,/
COc1ccc(OCCCC(=O)OCC(=O)NNC(=O)c2ccc([N+](=O)[O-])cc2)cc1,3.1,-13.6,-19.9,/
COc1cc(NC(=O)COc2ccccc2C)ccc1NC(=O)c1ccco1,-7.5,4.8,45.7*,6.3
O=C(NCC(=O)N1CCN(Cc2ccccc2)CC1)c1ccc(Br)cc1,-2.0,14.4,1.5,-17.0
COc1ccc(CCNC(=O)c2ccc3nc(-c4ccco4)c(-c4ccco4)nc3c2)cc1OC,27.3,62.0*,-21.8,2.7
CCc1ccc(N2CC(C(=O)NC3CCCCC3C)CC2=O)cc1 (stereo unspecified),4.2,-2.1,-9.8,-8.7
O=C(NCc1ccccn1)c1cc2n(n1)C(C(F)(F)F)CC(c1ccco1)N2 (stereo unspecified),-3.0,-2.0,7.0,30.6*
CC(C)c1ccc(NC2CCCN(C(=O)c3ccc(N4CCOCC4)cc3)C2)cc1 (stereo unspecified),-0.5,8.7,-8.6,-3.0
Cc1ccc(S(=O)(=O)N2CCOCC2)cc1NC(=O)CN1CCN(C)CC1,-4.0,3.4,1.3,/
COc1cc(-c2nc(C(=O)NCC3CCCO3)cc3c2[nH]c2ccccc23)cc(OC)c1OC (stereo unspecified),-0.3,33.4,44.3*,5.8
SMILES,HKDC1 inhibitor,PfG6PD inh,Neddylation inh,PfM18AAP inh
O=C(Nc1ccccc1C(=O)O)C1=NN=CC1,1.9,7.7,17.0,-3.9
O=C(CN1C(=O)NC2(CCCC2)C1=O)NNC(=O)c1ccccc1F,-5.1,6.8,-14.5,/
O=C(CCCOc1cccc(Br)c1)NCCOc1ccccc1,-1.6,19.0,2.5,-0.9
O=C(CSc1ncn[nH]1)NCc1ccccc1Cl,-7.0,2.3,8.1,29.1*
O=[N+]([O-])c1cc(-c2ncccn2)c([N+](=O)[O-])s1,9.5,123.3*,-51.5,-48.6
CN1c2ccccc2C(C)(C)C12C=Nc1c(ccc3ccccc13)O2 (stereo unspecified),22.5,43.5,20.8,11.0

# Bioassay records as filed in PubChem.
